Experimental data taken from ChEMBL document CHEMBL2157861, “Discovery of 4-morpholino-pyrimidin-6-one and 4-morpholino-pyrimidin-2-one-containing Phosphoinositide 3-kinase (PI3K) p110β isoform inhibitors through structure-based fragment optimisation” (Bioorg Med Chem Lett, 2012).
Converted amounts (≈) assume the structure as drawn.

Experiments:
[1] = molecular target: Phosphatidylinositol 4,5-bisphosphate 3-kinase catalytic subunit beta isoform (Homo sapiens, UniProt P42338); assay: Inhibition of human recombinant His6-tagged PI3K p110beta expressed in baculovirus using DiC8-PI(4,5)P2 as substrate after 20 mins by AlphaScreen assay
In short: (§1)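 Values are the mean of at least two experiments. Experimental error was within 20% of the value.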

[2] = Lipophilicity, log D of the compound by HPLC analysis at pH 7.4; format: physicochemical; conditions: buffer
In short: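 LogD was determined experimentally at pH 7.4 by an HPLC method.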

[3] = molecular target: Phosphatidylinositol 4,5-bisphosphate 3-kinase catalytic subunit alpha isoform (Homo sapiens, UniProt P42336); assay: Inhibition of human recombinant His6-tagged PI3K p110alpha expressed in baculovirus using DiC8-PI(4,5)P2 as substrate after 20 mins by AlphaScreen assay; in short: as §1
[4] = Half life in human liver microsomes after 30 mins; format: ADME, Microsome
In short: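 Half-life was measured after a 30 min incubation with human liver microsomes at 0.5 mg/mL.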

[5] = molecular target: T1, Phosphatidylinositol 4,5-bisphosphate 3-kinase catalytic subunit delta isoform (Homo sapiens, UniProt O00329); assay: Inhibition of PI3K p110delta
T1 sequence (O00329 whole entry): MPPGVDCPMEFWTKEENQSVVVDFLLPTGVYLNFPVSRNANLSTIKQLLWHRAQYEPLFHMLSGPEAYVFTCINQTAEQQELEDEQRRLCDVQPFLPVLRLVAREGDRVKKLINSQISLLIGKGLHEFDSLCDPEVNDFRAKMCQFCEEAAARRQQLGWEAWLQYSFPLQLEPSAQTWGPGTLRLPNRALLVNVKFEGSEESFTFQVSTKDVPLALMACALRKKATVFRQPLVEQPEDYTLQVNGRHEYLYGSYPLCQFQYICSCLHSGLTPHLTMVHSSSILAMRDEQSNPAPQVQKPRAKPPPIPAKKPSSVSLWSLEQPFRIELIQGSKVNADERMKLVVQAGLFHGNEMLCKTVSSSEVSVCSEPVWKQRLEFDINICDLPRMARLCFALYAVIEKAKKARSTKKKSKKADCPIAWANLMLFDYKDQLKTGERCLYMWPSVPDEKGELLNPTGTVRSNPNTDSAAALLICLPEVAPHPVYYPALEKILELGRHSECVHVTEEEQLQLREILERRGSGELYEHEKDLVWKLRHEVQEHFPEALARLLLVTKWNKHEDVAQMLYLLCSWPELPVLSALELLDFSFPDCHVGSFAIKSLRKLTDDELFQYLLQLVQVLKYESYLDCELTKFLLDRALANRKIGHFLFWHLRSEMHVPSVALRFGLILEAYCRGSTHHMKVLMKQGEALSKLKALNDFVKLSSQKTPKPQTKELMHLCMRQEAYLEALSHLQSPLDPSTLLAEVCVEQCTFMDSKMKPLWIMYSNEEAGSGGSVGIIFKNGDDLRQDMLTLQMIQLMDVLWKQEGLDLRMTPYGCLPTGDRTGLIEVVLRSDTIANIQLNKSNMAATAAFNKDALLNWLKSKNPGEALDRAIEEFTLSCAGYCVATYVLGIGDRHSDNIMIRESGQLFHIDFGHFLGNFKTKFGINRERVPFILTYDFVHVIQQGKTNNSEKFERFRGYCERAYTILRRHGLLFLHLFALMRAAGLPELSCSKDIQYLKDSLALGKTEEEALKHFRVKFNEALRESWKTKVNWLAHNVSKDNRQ

[6] = molecular target: Phosphatidylinositol 4,5-bisphosphate 3-kinase catalytic subunit gamma isoform (Homo sapiens, UniProt P48736); assay: Inhibition of PI3K p110gamma
[7] = Solubility of the compound in DMSO/HBSS at pH 7.4; format: physicochemical
In short: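 Solubility was measured from DMSO into HBSS at pH 7.4.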

Liver microsomes = assay: Drug metabolism in human liver microsomes assessed as reactive glutathione adduct formation ratio after 30 mins relative to clozapine; format: ADME, Microsome; conditions: 0.5 h
In short: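 Human liver microsomes at 1 mg/mL were incubated for 30 min in the presence of glutathione. The read-out was the ratio of reactive metabolite formation.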

Phosphatidylinositol 4,5-bisphosphate 3-kinase catalytic subunit alpha isoform, sequence (P42336 whole entry, canonical isoform): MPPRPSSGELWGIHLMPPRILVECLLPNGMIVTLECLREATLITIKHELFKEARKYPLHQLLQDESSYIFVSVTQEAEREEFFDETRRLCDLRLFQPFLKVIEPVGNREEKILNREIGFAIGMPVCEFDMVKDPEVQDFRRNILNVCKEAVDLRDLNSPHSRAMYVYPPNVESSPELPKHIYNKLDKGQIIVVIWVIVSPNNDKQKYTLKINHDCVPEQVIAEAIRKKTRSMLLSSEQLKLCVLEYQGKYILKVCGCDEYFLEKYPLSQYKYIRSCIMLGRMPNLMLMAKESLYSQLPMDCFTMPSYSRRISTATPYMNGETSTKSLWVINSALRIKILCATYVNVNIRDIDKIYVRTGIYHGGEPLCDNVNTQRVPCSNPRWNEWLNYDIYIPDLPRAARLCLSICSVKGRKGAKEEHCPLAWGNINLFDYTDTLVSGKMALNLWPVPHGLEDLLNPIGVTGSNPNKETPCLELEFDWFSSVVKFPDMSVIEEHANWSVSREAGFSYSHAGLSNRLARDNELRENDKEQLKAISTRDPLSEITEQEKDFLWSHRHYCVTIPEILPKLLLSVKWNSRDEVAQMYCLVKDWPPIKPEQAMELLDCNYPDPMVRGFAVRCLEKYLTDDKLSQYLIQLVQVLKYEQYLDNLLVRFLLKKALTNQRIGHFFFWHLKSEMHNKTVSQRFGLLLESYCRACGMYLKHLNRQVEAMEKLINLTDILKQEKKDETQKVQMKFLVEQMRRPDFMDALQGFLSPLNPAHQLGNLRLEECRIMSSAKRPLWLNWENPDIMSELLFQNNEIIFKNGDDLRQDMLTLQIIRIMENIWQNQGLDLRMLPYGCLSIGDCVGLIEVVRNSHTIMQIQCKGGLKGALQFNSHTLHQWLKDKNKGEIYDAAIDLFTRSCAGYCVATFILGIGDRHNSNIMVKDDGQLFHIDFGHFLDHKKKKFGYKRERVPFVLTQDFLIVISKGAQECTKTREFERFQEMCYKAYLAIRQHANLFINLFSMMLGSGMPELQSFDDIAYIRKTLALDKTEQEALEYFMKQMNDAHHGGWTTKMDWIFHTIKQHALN
Phosphatidylinositol 4,5-bisphosphate 3-kinase catalytic subunit beta isoform, sequence (P42338 whole entry, canonical isoform): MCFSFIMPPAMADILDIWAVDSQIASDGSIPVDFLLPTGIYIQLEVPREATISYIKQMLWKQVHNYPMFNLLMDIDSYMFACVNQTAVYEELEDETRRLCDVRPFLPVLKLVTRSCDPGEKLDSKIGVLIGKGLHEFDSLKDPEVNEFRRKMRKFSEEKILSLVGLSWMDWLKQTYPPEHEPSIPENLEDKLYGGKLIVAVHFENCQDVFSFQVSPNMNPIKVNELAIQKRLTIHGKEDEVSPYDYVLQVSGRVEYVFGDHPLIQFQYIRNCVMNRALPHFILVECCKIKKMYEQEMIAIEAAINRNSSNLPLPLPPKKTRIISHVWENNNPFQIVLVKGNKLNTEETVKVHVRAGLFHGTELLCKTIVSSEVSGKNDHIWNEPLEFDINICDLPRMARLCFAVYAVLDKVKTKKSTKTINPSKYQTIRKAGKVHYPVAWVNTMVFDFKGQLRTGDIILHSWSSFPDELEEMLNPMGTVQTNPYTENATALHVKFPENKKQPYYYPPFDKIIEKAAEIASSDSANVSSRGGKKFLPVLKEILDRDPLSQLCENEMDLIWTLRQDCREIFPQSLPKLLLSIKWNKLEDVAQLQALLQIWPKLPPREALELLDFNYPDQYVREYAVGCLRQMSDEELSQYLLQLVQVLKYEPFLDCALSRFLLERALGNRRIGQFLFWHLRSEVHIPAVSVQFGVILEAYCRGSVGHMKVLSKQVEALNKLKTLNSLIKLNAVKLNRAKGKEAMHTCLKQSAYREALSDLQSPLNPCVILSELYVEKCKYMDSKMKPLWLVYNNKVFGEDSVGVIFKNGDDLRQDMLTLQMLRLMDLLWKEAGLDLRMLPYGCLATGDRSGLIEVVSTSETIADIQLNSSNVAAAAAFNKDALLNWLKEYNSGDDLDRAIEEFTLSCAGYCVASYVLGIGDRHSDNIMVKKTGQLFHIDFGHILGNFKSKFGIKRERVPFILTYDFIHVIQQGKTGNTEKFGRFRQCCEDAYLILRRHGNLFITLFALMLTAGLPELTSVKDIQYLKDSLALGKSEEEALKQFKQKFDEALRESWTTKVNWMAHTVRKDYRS
Phosphatidylinositol 4,5-bisphosphate 3-kinase catalytic subunit gamma isoform, sequence (P48736 whole entry, canonical isoform): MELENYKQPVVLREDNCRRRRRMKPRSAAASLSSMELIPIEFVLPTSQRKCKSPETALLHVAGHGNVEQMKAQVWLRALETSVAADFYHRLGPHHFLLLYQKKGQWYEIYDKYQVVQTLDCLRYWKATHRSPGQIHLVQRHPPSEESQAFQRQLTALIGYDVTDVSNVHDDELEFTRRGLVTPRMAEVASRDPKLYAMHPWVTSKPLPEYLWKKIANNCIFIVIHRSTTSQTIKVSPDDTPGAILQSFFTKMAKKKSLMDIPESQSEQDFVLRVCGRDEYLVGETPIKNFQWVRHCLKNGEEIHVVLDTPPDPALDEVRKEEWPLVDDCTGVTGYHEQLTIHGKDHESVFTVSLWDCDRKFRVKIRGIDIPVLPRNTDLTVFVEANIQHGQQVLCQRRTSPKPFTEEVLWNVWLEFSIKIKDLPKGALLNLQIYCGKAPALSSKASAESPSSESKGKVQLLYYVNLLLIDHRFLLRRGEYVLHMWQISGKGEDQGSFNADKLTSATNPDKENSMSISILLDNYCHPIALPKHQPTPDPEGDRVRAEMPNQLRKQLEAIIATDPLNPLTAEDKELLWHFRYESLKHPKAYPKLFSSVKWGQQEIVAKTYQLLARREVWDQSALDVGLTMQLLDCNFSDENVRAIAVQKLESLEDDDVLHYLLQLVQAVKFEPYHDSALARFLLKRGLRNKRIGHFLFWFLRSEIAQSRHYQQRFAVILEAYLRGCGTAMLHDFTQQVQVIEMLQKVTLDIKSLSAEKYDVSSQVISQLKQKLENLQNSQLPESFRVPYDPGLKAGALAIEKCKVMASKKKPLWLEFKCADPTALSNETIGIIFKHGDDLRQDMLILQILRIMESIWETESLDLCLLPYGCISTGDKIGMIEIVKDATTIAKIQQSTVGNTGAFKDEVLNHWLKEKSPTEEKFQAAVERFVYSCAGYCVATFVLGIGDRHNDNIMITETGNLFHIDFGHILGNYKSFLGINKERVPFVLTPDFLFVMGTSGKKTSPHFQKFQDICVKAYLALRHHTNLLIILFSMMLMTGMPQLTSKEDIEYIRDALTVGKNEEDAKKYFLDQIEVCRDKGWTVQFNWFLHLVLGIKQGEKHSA

Row | IC50 [1] [µM] | IC50 [3] [µM] | Structure (SMILES) | other results
1 | 130 | – | Cc1cc(N2CCOCC2)nc(NCc2ccccc2)n1 | –
2 | – | 5.7 | Cc1cc(C(C)Nc2ccccc2)c2nc(N3CCOCC3)cc(=O)n2c1 (stereo not given) | logD [2]: 3.6
3 | 1.9 | 12.2 | O=c1cc(N2CCOCC2)nc(NCc2ccccc2)[nH]1 | logD [2]: 1.2
4 | 29 | > 83.3 | O=c1nc(N2CCOCC2)cc(NCc2ccccc2)[nH]1 | logD [2]: 0.5
5 | 63 | 283 | O=c1cc(NCc2ccccc2)nc(N2CCOCC2)[nH]1 | logD [2]: 1.1
6 | 34 | 142 | O=c1cc(NCc2ccccc2)[nH]c(N2CCOCC2)c1 | logD [2]: 1.8
7 | 2.5 | – | NC(=O)c1cc(N2CCOCC2)nc(NCc2ccccc2)n1 | –
8 | 23 | – | CNC(=O)c1cc(N2CCOCC2)nc(NCc2ccccc2)n1 | –
9 | 25 | – | CN(C)C(=O)c1cc(N2CCOCC2)nc(NCc2ccccc2)n1 | –
10 | 110 | > 83.3 | Nc1nc(NCc2ccccc2)cc(N2CCOCC2)n1 | –
11 | 1.6 | 41.4 | N#Cc1nc(NCc2ccccc2)cc(N2CCOCC2)n1 | –
12 | 87 | > 83.3 | NCc1nc(NCc2ccccc2)cc(N2CCOCC2)n1 | –
13 | 36 | > 83.3 | c1ccc(CNc2cc(N3CCOCC3)ncn2)cc1 | –
14 | 32 | 240 | COC(=O)c1cc(NCc2ccccc2)nc(N2CCOCC2)c1 | –
15 | 43 | 119 | OCc1cc(NCc2ccccc2)nc(N2CCOCC2)c1 | –
16 | 0.093 | 4.3 | O=c1cc(N2CCOCC2)nc(NCc2cccc3ccccc23)[nH]1 | half-life [4]: 41 min; IC50 [5]: 0.14 µM; logD [2]: 2.4; IC50 [6]: 18.5 µM; solubility [7]: 4.5 µM (≈ 1.51 µg/mL); Ratio (Liver microsomes): 0.21
17 | 0.084 | 3 | O=c1cc(N2CCOCC2)nc(NCc2cccc(Cl)c2Cl)[nH]1 | –
18 | 0.47 | 7.9 | O=c1cc(N2CCOCC2)nc(NCc2cccc(Cl)c2)[nH]1 | –
19 | 0.57 | 4.88 | O=c1cc(N2CCOCC2)nc(NCc2ccccc2Cl)[nH]1 | –
20 | 1.4 | 4.52 | O=c1cc(N2CCOCC2)nc(NCc2cc(Cl)ccc2Cl)[nH]1 | –
21 | 1.5 | 3.38 | O=c1cc(N2CCOCC2)nc(NCc2c(Cl)cccc2Cl)[nH]1 | –
22 | 2.6 | > 83.3 | O=c1nc(N2CCOCC2)cc(NCc2cccc3ccccc23)[nH]1 | half-life [4]: > 115 min; logD [2]: 1.5; solubility [7]: > 100 µM; Ratio (Liver microsomes): 0
23 | 1.5 | 100 | O=c1nc(N2CCOCC2)cc(NCc2cccc(Cl)c2Cl)[nH]1 | –
24 | 10 | 52.8 | C[C@H](Nc1cc(N2CCOCC2)nc(=O)[nH]1)c1cccc2ccccc12 | –
25 | 36 | 146 | C[C@@H](Nc1cc(N2CCOCC2)nc(=O)[nH]1)c1cccc2ccccc12 | –
